Reference: paper PMC3961502 (The Journal of investigative dermatology, 2013)

Key:
Type in all cases: cell-based, human
[1] = tested on: MCF-7 cells expressing GFP-PDGFR-β; experiment: PDGFR-GFP / TR-dextran co-localization; conditions: MCF-7 pre-incubated with 80 µM dynasore 1 h, then 1 nM PDGF-BB
Method in brief: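 MCF-7 cells expressing GFP-PDGFR-β were pre-incubated 1 h with 80 µM dynasore in serum-free DMEM. They then received TR-dextran plus 1 nM PDGF-BB ± 10 µM peptide in HBSS for 15 min and were imaged by confocal microscopy. Both channel thresholds were set at 70, and >100 cells were scored per condition. Co-localization index = yellow pixels / (yellow + green pixels).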

PDGFR-β = experiment: PDGFR signaling by Western blot; conditions: AHDF preincubated 1 h with 80 µM dynasore, 1 nM PDGF-BB in HBSS (Figure S9)
Method in brief: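 AHDF primary dermal fibroblasts (passage 8–12, grown in DMEM/10% FBS) were stimulated with 1 nM PDGF-BB ± 10 µM peptide in HBSS. Cells were lysed in Tris pH 7.5 buffer with phosphatase and protease inhibitors, sonicated and boiled. Equal protein was run on 10% SDS-PAGE and blotted to nitrocellulose, blocked in 2% BSA/TBST, and probed overnight at 4°C. Detection used HRP-secondary chemiluminescence, with signal intensity quantified.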

AHDF [2] = experiment: TUNEL apoptosis assay under nutrient deprivation; conditions: AHDF in HBSS, 3 days of starvation; 1 nM PDGF, 10 µM P12; >800 cells counted, n=6, mean
AHDF [3] = experiment: cell morphology by phase contrast microscopy under nutrient deprivation; conditions: AHDF in HBSS 3 days; 1 nM PDGF, 10 µM P12

| Molecule | PDGF-BB-stimulated internalization of PDGFR-GFP under dynamin inhibition [1] | PDGF-BB stimulated p-Akt signal in the presence of dynasore (PDGFR-β) | apoptosis, %TUNEL+ (TUNEL positive/DAPI positive) (AHDF [2]) [%] | cell morphology (AHDF [3]) |
| --- | --- | --- | --- | --- |
| O=C(N/N=C/c1ccc(O)c(O)c1)c1cc2ccccc2cc1O [dynasore] | minimal internalization | inhibition | – | – |
| PDGF-BB: platelet-derived growth factor BB, purchased from Invitrogen | – | – | 30 | rounded or shriveled |
